Assay outcomes as filed in PubChem BioAssay.
Fibroblast inh: antiproliferative effect on LL 47 fibroblasts – human, LL 47 cells, CellTiter-Glo luminescence, primary screen | 85,000 tested, 1.1% active | viability, % at 10 µM | AID 719, 2007 | LL 47 human lung fibroblast viability, ATP luminescence; active compounds read low;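 active = viability at or below 50% in the single dose screen; inactive = viability above 50%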;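 note: compound exposure lasted 72 h before the ATP readout; 100% = median luminescence of untreated cell-only wells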
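Test system: LL 47 human lung fibroblasts / Quantity: 1,150 cells in each well / Medium: IMEM growth medium with 15% fetal bovine serum / Incubation: 72 h compound exposure at 37 °C after overnight plating / Detection: CellTiter-Glo luminescence measuring cellular ATP / Read-out: % viability versus median cells-only luminescence / Benchmarks: cell-only wells, no compound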
PTEN del growth: growth suppression of PTEN-null HCT116, primary screen, cell-based, CellTiter-Glo; HCT116 PTEN-null viability, 60 h; active compounds read low; viability, % at 10 µM; 140,000 tested, 1.2% active;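 active = viability at or below a set limit, 4 SD under the median of all tested compounds, cut at about 3.7% in these data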;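 note: PTEN knockout HCT116 line with beta catenin targeted HCT116 as companion control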
HCT116 bCat-KO: primary screen for growth suppressors in beta-catenin knockout HCT116 cells (colon tumor, human); HCT116 beta-catenin knockout viability, CellTiter-Glo, 60 h; active compounds read low; viability, % at 10 µM; 140,000 tested, 1.5% active; AID 818, 2007;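 active = viability at or under a set limit, the compound median less 4 SD, cut at about 6% in these data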;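 note: 0% = Hyamine 1622 control at 20 µM and 100% = untreated cell control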
H69AR growth 86K: proliferation blockers of H69AR lung cancer cells, primary screen, cell-based, human, 86K library | viability, % at 10 µM | H69AR lung tumor viability, ATP luminescence, 72 h; active compounds read low | 85,000 tested, 6% active;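 active = viability at or below 40%; inactive = viability above 40%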;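 note: multidrug resistant small cell line overexpressing MRP-1 efflux transporter; 100% = mean luminescence of untreated control wells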
HUVEC prolif 384: inhibitors of HUVEC proliferation, primary screen, cell-based, 384-well; 86,000 tested, 1.1% active; CellTiter-Glo luminescence, 72 h; active compounds read low; viability, % at 10 µM (by protocol);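 active = viability at or below 30%; inactive = viability above 30%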;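 note: 100% = median luminescence of DMSO-only cell control wells on each plate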
* = called active by the depositor; . = no result given. Many of the other results were omitted from the sample, so hits are more common in it than they were.

SMILES	Fibroblast inh	PTEN del growth	HCT116 bCat-KO	H69AR growth 86K	HUVEC prolif 384
S=C(Nc1ccccc1)c1ccccn1	96.0	9.6	30.9	1.2*	93.0
C/C(CC(=O)Nc1c(C)cc(C)cc1C)=N\NC(=O)c1cnccn1	.	93.0	82.6	.	.
CCC(=O)Oc1ccc(C(=O)Nc2c[nH]c(=O)[nH]c2=O)cc1	.	88.5	86.8	.	.
COc1cc2c(cc1NC(=O)c1cc(-c3ccccn3)nc3ccccc13)oc1ccccc12	.	4.8	6.1*	.	.
O=C(Nc1ccc2c(c1)OCCO2)NC1(C(F)(F)F)Oc2ccccc2O1	93.1	65.8	74.5	40.0	74.5
COc1ccc(/C=C/c2nc3ccccc3n2Cc2ccccc2OC)cc1	.	2.8*	1.9*	.	.
CC(C)OCC(O)CS(=O)Cc1ccccc1 (stereo not drawn)	104.2	89.1	94.7	96.8	89.5
Cc1ccc(-c2nc3ccccc3[nH]2)cc1NC(=O)c1ccc2c(c1)OCO2	.	77.3	76.4	.	.
COc1ccccc1CC(=O)Nc1ccc(-c2noc(COc3ccc(Cl)c(C)c3)n2)cc1	73.2	92.2	79.7	29.9*	86.3
Cc1ccc2oc(-c3ccc(NC(=O)CC(C)C)cc3)nc2c1	93.8	102.4	86.0	98.5	106.3
CCOC(=O)c1c(CNCCN(CC)CC)n(C)c2cc(Br)c(OC)cc12	83.8	59.3	56.3	33.5*	45.1
O=C(Nc1ccc2c(c1)nc1n2CCN(Cc2ccccc2)C1)NC1CCCCC1	105.9	105.4	107.2	19.7*	79.6
COCC(C)n1c(C)cc(C(=O)COC(=O)c2c(NC(C)=O)sc(C)c2C)c1C (stereo not drawn)	62.1	.	.	3.2*	30.9
CCCCOc1ccc(Cc2n[nH]c(=S)n2N)cc1	.	98.3	95.8	.	.
C=CCNc1nc(-c2ccccn2)nnc1-c1ccccc1	13.6*	15.0	14.1	40.5	11.9*
O=C(Nc1ccccc1[N+](=O)[O-])c1nc[nH]c1C(=O)NCCO	.	96.3	97.5	.	.
CCOC(=O)c1cnc(SCc2cccc(C)c2)nc1N	95.8	111.7	104.6	80.0	102.3
Nc1nc2ccc(O)cc2s1	.	110.5	91.2	18.0*	96.6
CCOC(=O)c1ccc(N=c2sc(C(=O)OC)cc(=O)n2Cc2ccc3c(c2)OCO3)cc1	96.3	13.8	6.5	33.3*	82.1
c1ccc(-c2csc(Nc3cccnc3)n2)nc1	102.1	100.2	105.3	67.2	107.0
COc1ccc(NC(=O)CSc2nnc(-c3cccs3)n2-c2ccccc2)cc1	38.9*	50.5	52.5	45.6	20.9*
CCOc1c(Br)ccc2c1sc1nc[nH]c(=O)c12	98.9	86.4	91.5	79.2	25.7*
Cc1nc(Cl)c(C(=O)NC(=O)Nc2cccc(C(F)(F)F)c2)c(C)c1[N+](=O)[O-]	94.0	87.5	92.3	6.7*	78.1
COC(=O)c1ccc(NC(=S)NC2CC3CCC2C3)cc1 (stereo not drawn)	.	85.8	87.7	.	.
O=C(/C=C/c1ccncc1)c1ccc(NC(=O)c2ccccc2F)cc1	.	2.0*	1.2*	.	.
SMILES	Fibroblast inh	PTEN del growth	HCT116 bCat-KO	H69AR growth 86K	HUVEC prolif 384
Cn1cc(Br)c(C(=O)NNC(=O)c2ccc(Cl)cc2)n1	.	65.9	88.3	.	.
COc1cc2[nH]c3c(N4CCN(c5ccccn5)CC4)ncnc3c2cc1OC	69.4	2.7*	7.5	24.3*	44.7
Cc1ccc(NC(=O)CSc2nc(-c3ccco3)cc(C(F)(F)F)n2)cc1C	71.8	26.4	28.8	21.7*	48.3
Cc1cc(C)c2nc(NNC(=O)c3ccc(S(=O)(=O)N4CCCC(C)C4)cc3)sc2c1 (stereo not drawn)	.	6.8	4.0*	.	.
N#CC1=C2SCC(O)(c3ccccc3)N2C(=O)CC1c1ccccc1F (stereo not drawn)	60.1	26.2	26.6	15.4*	36.8
CCOC(=O)c1ccc(N=c2sc(C(=O)OC)cc(=O)n2C2CC2)cc1	93.9	66.2	69.8	33.5*	49.3
CCOc1cc(CNc2ccc(O)cc2)ccc1OCc1ccc(Cl)cc1Cl	.	49.0	62.4	.	.
COc1ccc(N2CCN(C(=O)CN3CCN(C(c4ccccc4)c4ccccc4)CC3)CC2)cc1	.	84.5	88.2	.	.
COc1ccc(/C(=C/c2ccc(OC(F)F)c(OC)c2)C(=O)O)cc1OC	.	91.9	99.3	.	.
COC(=O)C1=C(NC(C)=O)CCS1	.	90.9	92.0	.	.
COc1ccccc1/C=C/C1(C(=O)NC2CCCC2)CC(=O)N1c1ccc(C)cc1 (stereo not drawn)	47.6*	9.7	10.3	2.1*	39.1
